Reference: ChEMBL document CHEMBL2034950, “Sphingolipid analogues inhibit development of malaria parasites” (ACS Med Chem Lett, 2012)
Activity calls are given as the source filed them. The rule behind the calls is not given here.

What was measured:
[1] = test system: Plasmodium falciparum; assay: Antimalarial activity against chloroquine-resistant Plasmodium falciparum W2 infected in O-positive human RBC assessed as [3H]-hypoxanthine incorporation after 48 hrs by scintillation counting; format: functional, organism-based
Procedure, shortened: (§1)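 Growth inhibition in vitro by [3H]-hypoxanthine uptake in parasitized RBCs; dose-response runs to derive IC50.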

[2] = Cytotoxicity against human HFF1 cells at 10 uM after 72 hrs by SRB assay; format: cell-based; settings: hff-1, 72 h
Procedure, shortened: (§2)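 Human foreskin fibroblasts (HFF-1) were seeded at 20,000 cells per plate, incubated with compound at 10 or 50 μM for 72 h, and read by sulforhodamine B assay.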

[3] = Cytotoxicity against human HFF1 cells at 50 uM after 72 hrs by SRB assay; format: cell-based; settings: hff-1, 72 h; procedure, shortened: as §2
[4] = test system: Plasmodium knowlesi; assay: Antimalarial activity against Plasmodium knowlesi infected in rhesus monkey RBC assessed as [3H]-hypoxanthine incorporation after 12 hrs by scintillation counting; format: functional, organism-based
Procedure, shortened: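 Dose-response assay of in vitro parasite growth and replication in red blood cells, read as [³H]-hypoxanthine uptake. IC50 values were derived, with the error given as standard deviation.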

[5] = test system: Plasmodium falciparum; assay: Antimalarial activity against chloroquine-sensitive Plasmodium falciparum D6 infected in O-positive human RBC assessed as [3H]-hypoxanthine incorporation after 48 hrs by scintillation counting; format: functional, organism-based; procedure, shortened: as §1
[6] = test system: Plasmodium falciparum; assay: Antimalarial activity against chloroquine-resistant Plasmodium falciparum W2 infected in O-positive human RBC assessed as [3H]-hypoxanthine incorporation after 48 hrs by scintillation counting in presence of BSA; format: functional, organism-based
[7] = test system: Plasmodium falciparum; assay: Antimalarial activity against chloroquine-sensitive Plasmodium falciparum D6 infected in O-positive human RBC assessed as [3H]-hypoxanthine incorporation after 48 hrs by scintillation counting in presence of BSA; format: functional, organism-based
[8] = Half life in mouse RBC at 30 mg/kg, po QD; format: ADME, organism-based, Erythrocyte; set-up: dose 30 mg/kg, route oral; settings: red blood cells (RBC)
Procedure, shortened: (§3)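 Mice were dosed orally once daily at 30 mg/kg for five days. Drug levels were followed over time in plasma and in red blood cells on day 1 and on day 5 of dosing.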

[9] = Cmax in mouse plasma at 30 mg/kg, po QD; format: ADME, organism-based; set-up: dose 30 mg/kg, route oral; procedure, shortened: as §3
[10] = Tmax in mouse plasma at 30 mg/kg, po QD; format: ADME, organism-based; set-up: dose 30 mg/kg, route oral; procedure, shortened: as §3
[11] = Cmax in mouse RBC at 30 mg/kg, po QD; format: ADME, organism-based, Erythrocyte; set-up: dose 30 mg/kg, route oral; settings: red blood cells (RBC); procedure, shortened: as §3
[12] = AUC (0 to infinity) in mouse RBC at 30 mg/kg, po QD; format: ADME, organism-based, Erythrocyte; set-up: time infinity, dose 30 mg/kg, route oral; settings: red blood cells (RBC); procedure, shortened: as §3
[13] = Half life in mouse plasma at 30 mg/kg, po QD; format: ADME, organism-based; set-up: dose 30 mg/kg, route oral; procedure, shortened: as §3
[14] = Apparent volume of distribution during terminal phase in mouse RBC at 30 mg/kg, po QD; format: ADME, organism-based, Erythrocyte; set-up: dose 30 mg/kg, route oral; settings: red blood cells (RBC), read-out: Vz/F; procedure, shortened: as §3
[15] = AUC (0 to infinity) in mouse plasma at 30 mg/kg, po QD; format: ADME, organism-based; set-up: time infinity, dose 30 mg/kg, route oral; procedure, shortened: as §3
[16] = Ratio of drug uptake in mouse RBC to mouse plasma at 30 mg/kg, po QD; format: ADME, organism-based; set-up: dose 30 mg/kg, route oral; settings: red blood cells (RBC) / plasma; procedure, shortened: as §3
[17] = test system: Plasma; assay: Apparent volume of distribution during terminal phase in mouse plasma at 30 mg/kg, po QD; format: ADME, organism-based; set-up: dose 30 mg/kg, route oral; settings: in vivo; procedure, shortened: as §3
[18] = test system: Plasmodium falciparum; assay: Antimalarial activity against chloroquine-resistant Plasmodium falciparum W2 infected in O-positive human RBC assessed as trophozoite-stage parasites at 546.94 ng/mL after 48 hrs by Giemsa staining-based microscopic analysis (reference value: 4.2%); format: functional
[19] = test system: Plasmodium falciparum; assay: Antimalarial activity against chloroquine-resistant Plasmodium falciparum W2 infected in O-positive human RBC assessed as schizont-stage parasites at 546.94 ng/mL after 48 hrs by Giemsa staining-based microscopic analysis (reference value: 8.05%); format: functional
[20] = test system: Plasmodium falciparum; assay: Antimalarial activity against chloroquine-resistant Plasmodium falciparum W2 infected in O-positive human RBC assessed as ring-stage parasites at 546.94 ng/mL after 48 hrs by Giemsa staining-based microscopic analysis (reference value: 87.9%); format: functional
[21] = test system: Plasmodium falciparum; assay: Antimalarial activity against chloroquine-resistant Plasmodium falciparum W2 infected in O-positive human RBC assessed as parasitemia at 546.94 ng/mL after 48 hrs by Giemsa staining-based microscopic analysis; format: functional
[22] = test system: Plasmodium falciparum; assay: Antimalarial activity against chloroquine-resistant Plasmodium falciparum W2 infected in O-positive human RBC assessed as aberrant form of ring-stage parasites at 546.94 ng/mL after 28 to 48 hrs by Giemsa staining-based microscopic analysis; format: functional, organism-based
[23] = test system: Plasmodium falciparum; assay: Antimalarial activity against chloroquine-resistant Plasmodium falciparum W2 infected in O-positive human RBC assessed as aberrant form of trophozoite-stage parasites at 546.94 ng/mL after 28 to 48 hrs by Giemsa staining-based microscopic analysis; format: functional, organism-based

| SMILES | IC50 [1] | Activity [2] | Activity [3] | IC50 [4] | IC50 [5] | IC50 [6] | IC50 [7] | also measured |
| --- | --- | --- | --- | --- | --- | --- | --- | --- |
| CCCCCCCCCCCCC[C@H](O)C[C@H](O)[C@H](C)N(C)C | 4.4 µM | Non-toxic | Toxic | 6.8 µM | 7 µM |  |  |  |
| O[C@@H](c1cc(C(F)(F)F)nc2c(C(F)(F)F)cccc12)[C@H]1CCCCN1 (relative stereo) [(S,R)-MEFLOQUINE] |  |  |  | 0.04 µM |  | 0.0004 µM |  |  |
| CCCCCCCCCCCCC[C@@H](O)C[C@H](O)C1(N)CC1 (racemic) |  |  |  |  |  | 7.2 µM | 11.2 µM |  |
| CCCCCCCCCCCCC[C@H](O)C[C@@H](O)[C@H](C)NC | 8.1 µM | Non-toxic | Toxic |  | 14.6 µM |  |  |  |
| CCCCCCCCCCCCCC(O)CC(=O)C(C)(C)N (racemic) |  |  |  |  |  | 2.6 µM | 2.5 µM |  |
| CCCCCCCCCCCCC[C@H](O)C[C@H](O)[C@H](C)N [ENIGMOL] | 7.4 µM | Non-toxic | Toxic | 10.5 µM | 12.6 µM | 9.2 µM | 5.3 µM | half-life [8]: 8.9 h; Cmax [9]: 1100 nM; Tmax [10]: 2 h; Cmax [11]: 3300 nM; AUC(0-inf) [12]: 50.7 µM·h; half-life [13]: 10.7 h; Vd/F [14]: 25 L/kg; AUC(0-inf) [15]: 14.4 µM·h; Kp [16]: 3; Vz/F [17]: 4.4 L/kg |
| CCCCCCCC(F)(F)CCCCC[C@H](O)C[C@H](O)[C@H](C)N | 5.6 µM | Non-toxic | Toxic |  | 12.7 µM |  |  |  |
| CCCCCCCC(F)(F)CCCCC[C@H](O)C[C@H](O)[C@H](C)NC | 2.4 µM | Non-toxic | Toxic |  | 7.3 µM |  |  |  |
| CCCCCCCCCCCCC[C@H](O)C[C@H](O)C1(N)CC1 (racemic) |  |  |  |  |  | 9.9 µM | 5.5 µM |  |
| CCCCCCCCCCCCC[C@H](O)C[C@H](O)[C@H](C)NC | 1.6 µM | Non-toxic | Toxic | 1.7 µM | 4.7 µM | 0.9 µM | 1.7 µM | Activity [18]: 39.2%; Activity [19]: 18.9%; Activity [20]: 41.9%; Activity [21]: 1.3%; Activity [22]: Active; Activity [23]: Active |
| CCCCCCCCCCCCC[C@@H](O)C[C@H](O)[C@H](C)N | 8.2 µM | Non-toxic | Toxic | 17.6 µM | 12.7 µM |  |  |  |
| CCCCCCCCCCCCC[C@H](O)C[C@H](O)C(C)(C)NC (racemic) |  |  |  |  |  | 0.25 µM | 0.7 µM |  |
| CCCCCCCCCCCCCCCC(=O)N[C@@H](C)[C@@H](O)C[C@@H](O)CCCCCCCCCCCCC |  | Non-toxic | Toxic |  |  |  |  | Activity [1]: inactive; Activity [4]: inactive; Activity [5]: inactive |
| CCCCCCCCCCCCCC(O)C/C(=N\O)C(C)(C)N (racemic) |  |  |  |  |  | 10 µM | 7.44 µM |  |
| CCCCCCCCCCCCC[C@H](O)C[C@H](O)[C@H](C)NC(C)=O | 13.1 µM | Non-toxic | Toxic |  | 11.1 µM |  |  | Activity [4]: inactive |
| CCCCCCCCCCCCC[C@H](O)C[C@H](O)[C@@H]1CCCN1 | 4.4 µM | Non-toxic | Toxic | 6.3 µM | 9.7 µM |  |  |  |
| CCCCCCCCCCCCC[C@H](O)C[C@@H](O)[C@H](C)N | 9.2 µM | Non-toxic | Toxic | 20.3 µM | 17.8 µM |  |  |  |
| CCCCCCCCCCCCC[C@H](O)C[C@H](O)C(C)(C)N (racemic) |  |  |  |  |  | 4.7 µM | 5.2 µM |  |
| CCCCCCCCCCCCC[C@@H](O)C[C@H](O)C(C)(C)N (racemic) |  |  |  |  |  | 7.4 µM | 4.1 µM |  |
